Source: PubChem
SR-BI DiI inh: inhibitors of SR-BI mediated HDL lipid uptake, primary screen, ldlA[mSR-BI] cells, fluorescence, single point | Scavenger receptor class B member 1 (Mus musculus), Q61009 | ldlA[mSR-BI] CHO cells, DiI-HDL uptake fluorescence, 3 h | inhibition, % at 12.5 µM | 320,000 tested, 0.96% active | AID 488896, 2010;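 active = mean replicate inhibition of at least 70% and a set share of replicates each scoring 70 or more; inconclusive = meets just one of the two criteria; inactive = fails both criteria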;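 also: 0% = median of neutral control wells and 100% = median of positive control wells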
RAD54 inh: inhibitors of human RAD54 branch migration, primary screen, biochemical, fluorescence, single point; RAD54 Holliday junction branch migration, FAM/BHQ fluorescence; 360,000 tested, 0.14% active; DNA repair and recombination protein RAD54-like (Homo sapiens), Q92698; AID 602329, 2012; inhibition, % at 10.4 µM;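 active = mean normalized replicate activity at least 40 and at least half of replicates scoring 40 or more; inconclusive = only one of the two criteria met; inactive = mean below 40 and under half of replicates reaching 40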;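 also: 0% = median of neutral control wells and 100% = median of positive control wells; inhibitors cause a drop in the FAM fluorescence signal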
PvdQ inh: P. aeruginosa PvdQ acylase inhibitors, primary screen, biochemical, fluorescence, plate reader and imaging, single point; inhibition, % at 10 µM; AID 488965, 2010; 340,000 tested, 0.063% active; purified PvdQ acylase; in the data active = inhibition above about 30%, passing the limit was not always enough; inconclusive = no clear call, values can overlap the other calls;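 also: 0% = vehicle neutral wells and 100% = reference inhibitor wells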
dFosB act: activators of delta FosB homodimer, primary screen, biochemical, fluorescence polarization, TAMRA-CDK5 oligo, single point. Protein FosB (Mus musculus), P13346. purified delta FosB; percent of positive-control signal above neutral wells. 340,000 tested, 0.99% active. activation, % at 25 µM;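 active = mean activation above about 17%, with every replicate also reaching it, limit read from the data, passing the limit was not always enough; inconclusive = only one of the two conditions met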
Target sequence (P13346 whole entry, looked up): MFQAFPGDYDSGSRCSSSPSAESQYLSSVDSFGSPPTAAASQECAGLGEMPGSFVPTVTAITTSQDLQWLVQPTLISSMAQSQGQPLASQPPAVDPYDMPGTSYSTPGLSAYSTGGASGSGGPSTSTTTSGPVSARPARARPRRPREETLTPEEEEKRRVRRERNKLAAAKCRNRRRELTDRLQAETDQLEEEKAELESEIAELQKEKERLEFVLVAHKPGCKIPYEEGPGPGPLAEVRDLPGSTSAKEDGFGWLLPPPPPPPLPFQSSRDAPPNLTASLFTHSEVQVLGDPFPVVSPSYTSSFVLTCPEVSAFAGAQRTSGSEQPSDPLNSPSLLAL
S100A4 inh HTS: inhibitors of S100A4-myosin IIA peptide binding, primary screen, biochemical, fluorescence polarization, TAMRA-MyoIIA peptide; Protein S100-A4 (Homo sapiens), P26447; 360,000 tested, 0.14% active; AID 652163, 2013; inhibition, % at 10.7 µM;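 active = mean inhibition of at least 70% across replicates, with every replicate also reaching that level; inconclusive = mean inhibition reaches 70% but some replicates fall short; inactive = mean inhibition below 70%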
Target sequence (P26447 whole entry, looked up): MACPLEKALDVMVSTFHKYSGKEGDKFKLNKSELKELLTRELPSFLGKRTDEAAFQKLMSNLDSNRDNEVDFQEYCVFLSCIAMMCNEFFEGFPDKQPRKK
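Test system: S100A4 monomer protein. Medium: HEPES buffer with Ca2+, pH 7.2. Reagent: fluorescent myosin IIA peptide, 5 nM. Compound dosing: single-point compound testing. Timing: 5 min between mix addition and reading. Benchmarks: DMSO neutral and TFP positive wells.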
SR-BI DiI-HDL act: activators of SR-BI mediated DiI-HDL uptake, primary screen, ldlA[mSR-BI] CHO cells, DiI fluorescence; activation, % at 12.5 µM; 3 h; 100 = double the neutral-control signal; 320,000 tested, 0.096% active; AID 504775, 2011;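 active = mean replicate activation of at least 60% and every replicate at or above 60%; inconclusive = mean or all-replicate condition met, but not both; inactive = mean below 60% and not all replicates reaching 60%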;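 also: 0% = median plate neutral-control signal and 100% = twice that signal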
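Material: SR-BI-overexpressing, LDLR-lacking CHO cells | Dosing: Single compound concentration, delivered by pin transfer | Probe or stimulus: Labelled HDL, 10 µg/mL | Signal: Bottom-read cell fluorescence after medium removal, ex 550/em 595 nm | Schedule: 3 h, 37 °C | Evaluation: HDL uptake via cellular fluorescence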
* marks the source's active call; other numbers are inactive results; ? = inconclusive; / = not tested or not shown. This is a sample that favours compounds with a hit; in the whole collection about 1.6% have one here.

SMILES	SR-BI DiI inh	RAD54 inh	PvdQ inh	dFosB act	S100A4 inh HTS	SR-BI DiI-HDL act
COc1ccc2c3c([nH]c2c1)[C@H](CO)N(CC1CC1)CC31CCN(C(=O)c2ccc(F)cc2)CC1	/	/	/	/	-4	/
CCC(=O)Nc1ccc(-c2ccc(NC(=O)CC)c(OC)c2)cc1OC	83*	/	15	1	1	-83
O=[N+]([O-])c1ccc(N2CCNCC2)cc1Sc1nc2ccccc2[nH]1	-11	/	-5	14	/	11
O=C(N/N=C/c1cc(Br)ccc1O)C(=O)Nc1ccccc1OC(F)(F)C(F)F	129*	-10	-7	-3	/	-129
COc1ccc(C(=O)NC(=S)NNC(=O)c2ccccc2C)cc1	13	-3	3	-14	13	-13
COc1ccccc1S(=O)(=O)N1CC[C@@H]2[C@H](CO)N(C)c3ccc(C#Cc4cccc(F)c4)cc3[C@@H]21	/	9	/	/	/	/
Cc1sc(NC(=O)CSc2nnc(COc3ccccc3)n2C)c(C#N)c1C	7	/	-9	-9	/	-7
CN1CCN(C(=O)[C@H]2[C@H](CO)[C@H]3Cn4c(ccc(C5=CCCCC5)c4=O)[C@@H]2N3S(C)(=O)=O)CC1	/	-4	/	/	-8	/
O=C(Nc1ccccc1F)N1CC(=O)N2[C@H](CO)[C@@H](c3ccc(-c4ccccc4)cc3)[C@H]2C1	/	/	/	/	124*	/
CN(C)CCNC(=O)/C(=C/c1ccc(-c2ccc(Cl)cc2)o1)NC(=O)c1ccccc1	-14	25	-6	20*	/	14
C[C@H](CO)N1C[C@H](C)[C@H](CN(C)C(=O)Nc2ccc(F)cc2)OCCCC[C@H](C)Oc2ccc(NS(=O)(=O)c3ccccc3)cc2C1=O	/	-2	/	/	-13	/
COc1ccccc1NC(=S)NCCc1c[nH]c2ccccc12	32	-6	-13	-2	/	-32
COc1cc(C(=O)NCC2CCCO2)ccc1OCc1ccc(Cl)cc1Cl (stereo unspecified)	79*	/	-14	-23	-1	-79
O=C(N/N=C/c1cccc(O)c1)c1cc(-c2ccc3c(c2)OCO3)n[nH]1	0	/	-2	41*	-1	0
COc1ccc(-c2onc3ccc(Br)cc23)cc1	10	-11	34*	7	/	-10
CN(CCNC(=O)c1cc2c(=O)n(C)c3ccccc3c2n1C)Cc1ccccc1	25	52*	-10	-19	0	-25
COc1cc(O)cc2c1[C@@H]1Oc3c(ccc(O)c3CC=C(C)C)[C@@H]1CO2	85*	0	-10	-6	-5	-85
C=CCN(c1ccccc1)S(=O)(=O)c1cccc(C(=O)NNC(=O)c2ccccc2O)c1	87*	6	-3	-5	1	-87
Cc1ccc(S(=O)(=O)N(C)C[C@@H]2Oc3ccc(NC(=O)NC4CCCCC4)cc3CC(=O)N([C@H](C)CO)C[C@@H]2C)cc1	/	?	/	/	-7	/
C[C@H](NC(=O)C[C@@H]1C[C@@H]2c3cc(NC(=O)Nc4ccc(C(F)(F)F)cc4)ccc3O[C@@H]2[C@@H](CO)O1)c1ccccc1	/	-4	/	/	85*	/
CCOc1ccc(/C=C/C(=O)OCC(=O)NCCc2ccc(OCC)c(OCC)c2)cc1OC	73*	6	-6	5	-3	-73
COc1ccc(Cl)cc1NC(=O)C1CCN(C(=O)C2CC(=O)N(c3ccc(C)cc3)C2)CC1 (stereo unspecified)	89*	2	8	-8	-3	-89
C[C@H](CO)N1C[C@H](C)[C@@H](CN(C)S(=O)(=O)c2ccc(F)cc2)OCCCC[C@H](C)Oc2ccc(NC(=O)Nc3ccccc3)cc2C1=O	/	-6	/	/	/	/
CC(C)c1cn(CC[C@@H]2CC[C@H](N)[C@@H](CO)O2)nn1	/	1	/	/	2	/
